The text below walks through data of ChEMBL document CHEMBL6109036, “Azo derivatives of monoterpenes as anti-Helicobacter pylori agents: from synthesis to structure-based target investigation” (RSC Med Chem, 2025).

Series [1] deals with Helicobacter pylori. The series is described as follows: Anti-bacterial activity against Helicobacter pylori Clinical isolate F1 measured after 72 hrs incubation by modified broth dilution method. Format: functional. On the technique in general: Broth dilution looks for growth in wells or tubes with falling amounts of substance.
For series [2], the system named is Helicobacter pylori. Description: Bactericidal activity against Helicobacter pylori Clinical isolate F1 measured after 72 hrs of incubation under microaerophilic conditions by modified broth dilution method. The settings on record: read-out: MBC99.9. Format: functional. The method in brief:
(§1)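 H. pylori (NCTC 11637, F1, 23, F4). Wells with no visible growth in the MIC assay spotted (10 μL) onto Skirrow agar. Plates incubated 72 h at 37 °C, microaerophilic, 100% humidity. MBC = concentration killing 99.9% of the initial inoculum. Triplicate, on at least three different days.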

Series [3] deals with Helicobacter pylori. Description: Anti-bacterial activity against Helicobacter pylori Clinical isolate 23 measured after 72 hrs incubation by modified broth dilution method. Format: functional.
The test system of series [4] is Helicobacter pylori. The series is described as follows: Bactericidal activity against Helicobacter pylori Clinical isolate 23 measured after 72 hrs of incubation under microaerophilic conditions by modified broth dilution method. The format is functional. The settings on record: read-out: MBC99.9. The essentials: as §1
In series [5] the test system is Helicobacter pylori. Description: Anti-bacterial activity against Helicobacter pylori NCTC 11637 measured after 72 hrs incubation by modified broth dilution method. The format is functional.
In series [6] the test system is Helicobacter pylori. The series is described as follows: Bactericidal activity against Helicobacter pylori NCTC 11637 measured after 72 hrs of incubation under microaerophilic conditions by modified broth dilution method. Format: functional. The following applies: read-out: MBC99.9. The essentials: as §1
For series [7], the system named is Helicobacter pylori. The series is described as follows: Anti-bacterial activity against Helicobacter pylori Clinical isolate F4 measured after 72 hrs incubation by modified broth dilution method. The format is functional.
Series [8] deals with Helicobacter pylori. Description: Bactericidal against Helicobacter pylori Clinical isolate F4 measured after 72 hrs of incubation under microaerophilic conditions by modified broth dilution method. Format: functional. The settings on record: read-out: MBC99.9. The essentials:
as §1

In series [9] the test system is Helicobacter pylori. Description: Anti-bacterial activity against Helicobacter pylori measured after 72 hrs incubation by modified broth dilution method. The format is functional.
Series [10] relates to Helicobacter pylori. Description: Bactericidal against Helicobacter pylori measured after 72 hrs of incubation under microaerophilic conditions by modified broth dilution method. The format is functional. The following applies: for MBC: Helicobacter pylori, read-out: MBC99.9. The essentials: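 Wells with no visible growth in the MIC assay spotted (10 μL) onto Skirrow agar. Plates incubated 72 h at 37 °C, microaerophilic, 100% humidity. Triplicate, on at least three different days.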

Series [11] can be described thus: Cytotoxicity against SV40-immortalized non-tumorigenic human GES1 cells assessed as cell viability measured after 24 hrs by Alamar blue assay. The format is toxicity, cell-based. The method in brief:
(§2)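 GES-1 cells grown in RPMI with 10% FCS, glutamine, pen/strep and 10 mM HEPES at 37 °C, 5% CO2. Exposed to increasing concentrations for 24, 48 or 72 h. Alamar blue then added for 4 h at 37 °C and read at 540 and 630 nm. Percent reduction relative to untreated cells (100%).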
In general terms: Alamar Blue is a resazurin reagent that responds to reducing activity.

Series [12] in a line: Cytotoxicity against SV40-immortalized non-tumorigenic human GES1 cells assessed as cell viability measured after 48 hrs by Alamar blue assay. The format is toxicity, cell-based. The essentials: as §2
Series [13] in a line: Cytotoxicity against SV40-immortalized non-tumorigenic human GES1 cells assessed as cell viability measured after 72 hrs by Alamar blue assay. Format: toxicity, cell-based. The essentials: as §2
The nature of series [14]: Cytotoxicity against human HIEC-6 cells assessed as cell viability measured after 24 hrs by MTT assay. On the technique in general: Tetrazolium dyes change colour on reduction, which living cells bring about.
The nature of series [15]: Cytotoxicity against human HIEC-6 cells assessed as cell viability measured after 48 hrs by MTT assay.
Series [16] is described as follows: Cytotoxicity against human HIEC-6 cells assessed as cell viability measured after 72 hrs by MTT assay.
In series [17] the test system is Escherichia coli. The series is described as follows: Bactericidal against lactose fermenting Escherichia coli ATCC 25922 measured after 24 hrs of incubation by broth microdilution method. The following applies: ATCC 25922, 24 h, read-out: MBC99.9.
Series [18] deals with Staphylococcus aureus. Description: Bactericidal against Gram-positive Staphylococcus aureus ATCC 29213 measured after 24 hrs of incubation by broth microdilution method. The following applies: ATCC 29213, 24 h, read-out: MBC99.9.
The test system of series [19] is Pseudomonas aeruginosa. The series is described as follows: Bactericidal against non-lactose fermenting Pseudomonas aeruginosa ATCC 27853 measured after 24 hrs of incubation by broth microdilution method. The following applies: ATCC 27853, 24 h, read-out: MBC99.9.
Series [20] deals with Escherichia coli. Description: Anti-bacterial activity against lactose fermenting Escherichia coli ATCC 25922 measured after 24 hrs incubation by modified broth dilution method. The settings on record: ATCC 25922, 24 h.
Series [21] has as its system Staphylococcus aureus. The series is described as follows: Anti-bacterial activity against Gram-positive Staphylococcus aureus ATCC 29213 measured after 24 hrs incubation by modified broth dilution method. The following applies: ATCC 29213, 24 h.
Series [22] has as its system Pseudomonas aeruginosa. Description: Anti-bacterial activity against non-lactose fermenting Pseudomonas aeruginosa ATCC 27853 measured after 24 hrs incubation by modified broth dilution method. The settings on record: ATCC 27853, 24 h.

In brackets after ≈: the same amount, converted by molar mass.

Take `Cc1ccc(C(C)C)c(/N=N/c2ccc([N+](=O)[O-])cc2)c1O`: the MIC is 2 µg/mL (≈ 6.68 µM) in series [1]; 2 µg/mL (≈ 6.68 µM) in [3]; 2 µg/mL (≈ 6.68 µM) in series [5]; 4 µg/mL (≈ 13.4 µM) in series [7]; more than 128 µg/mL in series [20]; 2 µg/mL (≈ 6.68 µM) in [21]. The same compound yielded an MIC in series [22] of more than 128 µg/mL. Further, the MBC in series [2] is 4 µg/mL (≈ 13.4 µM); in [4], 2 µg/mL (≈ 6.68 µM); in [6], 2 µg/mL (≈ 6.68 µM); in series [8] it was 4 µg/mL (≈ 13.4 µM); in series [17], more than 128 µg/mL; in [18], 32 µg/mL (≈ 107 µM). Besides, in [19], the MBC is more than 128 µg/mL. Besides, the MIC50 in [9] is 2 µg/mL (≈ 6.68 µM). Further, the MIC90 in [9] was 4 µg/mL (≈ 13.4 µM). In [10], this compound returned an MBC90 of 4 µg/mL (≈ 13.4 µM). Also, the IC50 at 24 h in [11] is 15 µg/mL (≈ 50.1 µM); in series [14], 15.1 µg/mL (≈ 50.3 µM). Further, the IC50 at 48 h in series [12] was 12.1 µg/mL (≈ 40.4 µM); in series [15], 13.4 µg/mL (≈ 44.7 µM). For the same compound, the IC50 at 72 h turned out to be 12 µg/mL (≈ 40.2 µM) in series [13] and 13.3 µg/mL (≈ 44.3 µM) in series [16].
On to `Cc1cc(O)c(C(C)C)cc1/N=N/c1ccc([N+](=O)[O-])cc1`, for which the MIC in series [1] is 2 µg/mL (≈ 6.68 µM); in series [3] it was 2 µg/mL (≈ 6.68 µM); in series [5], 2 µg/mL (≈ 6.68 µM); in [7], 4 µg/mL (≈ 13.4 µM); in series [20], more than 128 µg/mL; in [21], 2 µg/mL (≈ 6.68 µM). In [22], the MIC is more than 128 µg/mL. Also, the MBC is 2 µg/mL (≈ 6.68 µM) in [2]; 2 µg/mL (≈ 6.68 µM) in [4]; 2 µg/mL (≈ 6.68 µM) in series [6]; 4 µg/mL (≈ 13.4 µM) in series [8]; more than 128 µg/mL in series [17]; 32 µg/mL (≈ 107 µM) in series [18]. Further, the MBC in series [19] is more than 128 µg/mL. For the same compound, the MIC50 in [9] turned out to be 2 µg/mL (≈ 6.68 µM). In addition, the MIC90 in series [9] worked out at 4 µg/mL (≈ 13.4 µM). The MBC90 in series [10] was 4 µg/mL (≈ 13.4 µM). Further, the IC50 at 24 h in [11] was 12.1 µg/mL (≈ 40.4 µM); in series [14], 13.6 µg/mL (≈ 45.4 µM). Further, the IC50 at 72 h in [13] was determined as 8.44 µg/mL (≈ 28.2 µM); in series [16] it was 7.61 µg/mL (≈ 25.4 µM). Moreover, the IC50 at 48 h in series [15] turned out to be 7.61 µg/mL (≈ 25.4 µM).
Take `Cc1ncc([N+](=O)[O-])n1CCO` [METRONIDAZOLE]: the MIC is 2 µg/mL (≈ 11.7 µM) in series [1], 1 µg/mL (≈ 5.84 µM) in [3], 256 µg/mL (≈ 1500 µM) in [5] and 32 µg/mL (≈ 187 µM) in series [7]. Besides, the MBC in [2] amounted to 2 µg/mL (≈ 11.7 µM); in series [4], 1 µg/mL (≈ 5.84 µM); in series [6] it was 256 µg/mL (≈ 1500 µM); in [8], 32 µg/mL (≈ 187 µM). In [9], this compound displayed an MIC50 of 2 µg/mL (≈ 11.7 µM). Moreover, the MIC90 in series [9] worked out at 256 µg/mL (≈ 1500 µM). The compound also had an MBC90 in series [10] of 256 µg/mL (≈ 1500 µM).
For the compound `Cc1ccc(C(C)C)c(O)c1` [THYMOL], the MIC in series [1] is 64 µg/mL (≈ 426 µM); in series [3] it was 128 µg/mL (≈ 852 µM); in series [5] it was 128 µg/mL (≈ 852 µM); in series [7], 64 µg/mL (≈ 426 µM). Also, the MBC in [2] was 64 µg/mL (≈ 426 µM); in series [4], 128 µg/mL (≈ 852 µM); in [6], 128 µg/mL (≈ 852 µM); in series [8], 64 µg/mL (≈ 426 µM); in [10], 128 µg/mL (≈ 852 µM). This compound yielded an MIC50 in [9] of 64 µg/mL (≈ 426 µM). In series [9], the MIC90 came to 128 µg/mL (≈ 852 µM).
Take `COc1cc(C=O)ccc1O` [VANILLIN]: the MIC in series [1] was more than 128 µg/mL; in series [3], more than 128 µg/mL; in [5], more than 128 µg/mL; in series [7], 128 µg/mL (≈ 841 µM). Also, the MBC in [2] is more than 128 µg/mL; in series [4], more than 128 µg/mL; in series [6], more than 128 µg/mL; in series [8], 128 µg/mL (≈ 841 µM); in series [10], more than 128 µg/mL. For the same compound, in series [9], the MIC50 was more than 128 µg/mL. This compound showed an MIC90 in series [9] of more than 128 µg/mL.

A word on the MIC: it is the smallest concentration in the dilution series that meets the test's criterion for growth inhibition. A lower MIC goes with a more susceptible organism. One may read the MIC50 as an inhibitory concentration at the 50% level, which refers to growth in some studies and to a panel of isolates in others. A higher MIC50 goes with lower susceptibility. A word on the MIC90: it is an inhibitory concentration at the 90% level, which refers to growth in some studies and to a panel of isolates in others. A high value points to weaker potency. What is called IC50 is the concentration that inhibits the measured activity by half.
